What was measured:
[1] = system: P-RNase L21-732; assay: STD-NMR binding; parameters: species or system porcine; conditions: for STD-NMR signal (binding to P-RNase L): 10 μM P-RNase L21-732, 400 μM fragment; for STD-NMR binding to RNase L dimer: 2-5A in molar excess to RNase L; for STD-NMR binding with ATP/MgCl2: ATP/MgCl2 or mixture of 2-5A and ATP/MgCl2 in molar excess to RNase L; for STD-NMR binding to monomeric RNase L: absence of 2-5A
[2] = molecular target: porcine RNase L (P-RNase L) (Sus scrofa, UniProt A5H025); assay: FRET based enzyme assay of RNA substrate cleavage, P-RNase L; type: biochemical
[3] = molecular target: T1, human RNase L (H-RNase L) (Homo sapiens, UniProt Q05823); assay: FRET based enzyme assay of RNA substrate cleavage, H-RNase L; type: biochemical; conditions: for IC50 against RNase L, in words: in vitro
T1 sequence (Q05823 1-741): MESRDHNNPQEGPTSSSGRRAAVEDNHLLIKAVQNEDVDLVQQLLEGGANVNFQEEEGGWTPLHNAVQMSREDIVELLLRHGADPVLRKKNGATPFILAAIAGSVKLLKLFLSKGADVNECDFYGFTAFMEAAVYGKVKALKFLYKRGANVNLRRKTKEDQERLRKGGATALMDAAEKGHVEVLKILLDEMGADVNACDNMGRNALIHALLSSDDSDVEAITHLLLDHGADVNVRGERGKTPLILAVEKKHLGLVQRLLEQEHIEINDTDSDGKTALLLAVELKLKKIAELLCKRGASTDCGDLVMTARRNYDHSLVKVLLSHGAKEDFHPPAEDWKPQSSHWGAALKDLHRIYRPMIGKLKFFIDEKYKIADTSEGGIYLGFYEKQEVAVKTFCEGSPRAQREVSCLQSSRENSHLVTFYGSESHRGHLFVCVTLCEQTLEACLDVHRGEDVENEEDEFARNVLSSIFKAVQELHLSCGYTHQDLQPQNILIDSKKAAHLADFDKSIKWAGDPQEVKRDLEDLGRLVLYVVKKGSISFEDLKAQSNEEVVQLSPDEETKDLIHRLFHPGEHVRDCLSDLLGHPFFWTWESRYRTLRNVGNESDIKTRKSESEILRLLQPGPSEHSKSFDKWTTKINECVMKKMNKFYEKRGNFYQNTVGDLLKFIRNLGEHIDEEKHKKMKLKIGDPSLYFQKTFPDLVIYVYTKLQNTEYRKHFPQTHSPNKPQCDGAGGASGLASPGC

[4] = system: RNase L; conditions: cited from earlier work
[5] = system: RNase L; conditions: cited from earlier work; remark: listed apart in the source
[6] = molecular target: T2, H-RNase L (Homo sapiens, UniProt Q05823); assay: RNase L mediated rRNA cleavage in intact A549 cells; type: cell-based; conditions: 3-100 μM inhibitor, 4 h, then 20 μM trimeric 2-5A 2 h
T2 sequence (Q05823 1-741): T1 sequence (Q05823 1-741)

[7] = system: P-RNase L; assay: RNase L oligomerization assay; type: biochemical, porcine; conditions: 40 μM compound, 2-5A up to 2 μM
Summary of the method: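 Full-length porcine RNase L (0.8 μM) with 5 mM MgCl₂, preincubated ±test compound 15 min on ice. 2-5A then added for a further 15 min on ice. Cross-linked with DMS (120 mg/mL stock in 0.4 M triethanolamine-HCl, pH 8.5) 1 h at room temperature. Denatured in SDS/β-mercaptoethanol loading buffer at 95 °C for 5 min. Resolved by 4-12% gradient SDS-PAGE with Coomassie G-250 stain and imaged.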

In the case of `O=C(O)c1ccc(Cl)nc1Cl` [AC39661], the “STD-NMR signal (binding to P-RNase L)” value [1] is reported as “positive”.
For `CCCCOC(=O)c1ccc(O)cc1` [AC40357], the “inhibition of P-RNase L in vitro” value [2] was “inhibited only H-RNase L”, the “inhibition of H-RNase L in vitro” value [3] was “inhibited” and the “IC50 against RNase L, in words” value [3] was “low millimolar”. The “STD-NMR signal (binding to P-RNase L)” value [1] was “positive”.
In the case of `Oc1ccc(Sc2ccc(O)cc2)cc1` [BTB10184], the “STD-NMR signal (binding to P-RNase L)” value [1] is reported as “positive”.
In the case of `C[S+]([O-])c1sc(Cl)c2c1C(=O)CCC2` (centres unmarked) [KM05073], the “STD-NMR signal (binding to P-RNase L)” value [1] is reported as “positive”.
With `Cc1cc(C(=O)O)cc(Cl)n1` [RF03759] the “STD-NMR signal (binding to P-RNase L)” value [1] was “positive”.
In the case of `O=C(O)c1cc(O)c(O)c(O)c1Oc1cc2c(=O)oc3c(O)c(O)cc4c(=O)oc(c1O)c2c34` [VAL, valoneic acid dilactone], the “inhibition activity on RNase L in vitro, in words” value [4] is listed as “nanomolar” and the “EC50 for RNase L in intact cells, in words” value [5] is listed as “micromolar range”.
For `O=c1c(O[C@@H]2O[C@H](CO)[C@H](O)[C@H](O)[C@H]2O)c(-c2ccc(O)c(O)c2)oc2cc(O)cc(O)c12` [hyperoside], the “inhibitory activity against RNase L in intact cells (rRNA cleavage)” value (shortened to “inhibitory activity against RNase L”) [6] was “did not show any inhibitory activity”, the “suppression of 2-5A induced RNase L dimerization (cross-linking)” value [7] was “did not suppress” and the “inhibition of P-RNase L in vitro” value [2] was “inhibited”. The “effect of 2-5A concentration on potency against P-RNase L” value ([2]; 2-5A 1, 5 and 20 nM) was “does not seem to have an effect”, the “inhibition of H-RNase L in vitro” value [3] was “inhibited” and the “effect of 2-5A concentration on potency against H-RNase L” value ([3]; 2-5A 1, 5 and 20 nM) was “does not seem to have an effect”. For the same molecule, the “IC50 against RNase L, in words” value [3] was “single-digit micromolar”, the “STD-NMR binding to RNase L dimer” value [1] was “positive STD signal” and the “STD-NMR binding with ATP/MgCl2” value [1] was “remained positive”. The “STD-NMR binding to monomeric RNase L” value [1] was “directly interacts”.
With `O=c1c(O)c(-c2ccc(O)cc2O)oc2cc(O)cc(O)c12` [morin] the “inhibition of P-RNase L in vitro” value [2] was “not active” and the “inhibition of H-RNase L in vitro” value [3] was “not active”.
For `O=c1c(O)c(-c2cc(O)c(O)c(O)c2)oc2cc(O)cc(O)c12` [myricetin], the “inhibitory activity against RNase L” value [6] was “identical inhibitory activity to that of VAL”, the “inhibition of P-RNase L in vitro” value [2] was “inhibited” and the “inhibition of H-RNase L in vitro” value [3] was “inhibited”. For the same molecule, the “STD-NMR binding to RNase L dimer” value [1] was “positive STD signal”, the “STD-NMR binding with ATP/MgCl2” value [1] was “remained positive” and the “STD-NMR binding to monomeric RNase L” value [1] was “directly interacts”.
With `O=C(CCc1ccc(O)cc1)c1c(O)cc(O)cc1O` [phloretin] the “inhibition of H-RNase L in vitro” value [3] was “inhibited”.
For `CCN(CC)CCNC(=O)c1c(C)[nH]c(/C=C2\C(=O)Nc3ccc(F)cc32)c1C` [sunitinib], the “IC50 against RNase L in vitro, in words” value [4] is listed as “micromolar range”.
For `O=c1cc(-c2ccc(O)cc2)oc2c([C@@H]3O[C@H](CO)[C@@H](O)[C@H](O)[C@H]3O)c(O)cc(O)c12` [vitexin], the “inhibitory activity against RNase L” value [6] was “did not show any inhibitory activity” and the “STD-NMR signal (binding to P-RNase L)” value [1] was “directly binds”.

From publication PMC10620946 (Journal of medicinal chemistry, 2021)
